The target of series [1] is ALK tyrosine kinase receptor (Homo sapiens) (UniProt Q9UM73). Briefly: Inhibition of ALK (unknown origin) at 1000 nM relative to control.
For series [2], the target named is Receptor tyrosine-protein kinase erbB-4 (Homo sapiens) (UniProt Q15303). Briefly: Inhibition of ErbB4 (unknown origin) at 1000 nM relative to control. The gist of the method: (§1)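 Purified recombinant kinase domains run in ELISA on precoated poly(Glu,Tyr) 4:1 (20 µg/mL) with 10 µM ATP in 50 mM HEPES pH 7.4, 50 mM MgCl2, 0.5 mM MnCl2, 0.2 mM Na3VO4, 1 mM DTT; 1% DMSO control; 60 min at 37 °C. Phosphotyrosine read by PY99 antibody, HRP anti-mouse IgG, OPD/H2O2 at 490 nm; inhibition = [1−A490/A490control]×100%; two separate experiments.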

Series [3] addresses Ephrin type-A receptor 2 (Homo sapiens) (UniProt P29317). Briefly: Inhibition of EPH-A2 (unknown origin) at 1000 nM relative to control. The procedure, abridged:
as §1

For another series, the system named is KG-1. Briefly: Antiproliferative activity against FGFR1 fused human KG1 cells after 72 hrs by CCK8 assay. The series is classed as functional, cell-based. The settings on record: KG-1, 72 h. The procedure, abridged:
(§2)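 Cells seeded at low density in growth medium and compounds added the next day. Incubated 72 h, then proliferation read by sulforhodamine B, MTT or CCK-8. IC50 obtained by four-parameter concentration-response curve fitting.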

Series [4] concerns the target Proto-oncogene tyrosine-protein kinase Src (Homo sapiens) (UniProt P12931). Briefly: Inhibition of c-Src (unknown origin) at 10 nM relative to control. The gist of the method: (§3)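 ELISA with purified recombinant kinase on plates precoated with poly(Glu,Tyr) 4:1 at 20 µg/mL. ATP 10 µM in HEPES pH 7.4 buffer with MgCl2, MnCl2, Na3VO4 and DTT. Run 60 min at 37 °C. Detected with anti-phosphotyrosine PY99, HRP secondary antibody and o-phenylenediamine, read at 490 nm. Inhibition % = [1 − A490/A490 control]×100. 1% DMSO as negative control.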

In series [5] the target is Platelet-derived growth factor receptor alpha (Homo sapiens) (UniProt P16234). Nature of the series: Inhibition of PDGFR-alpha (unknown origin) at 1000 nM relative to control. The gist of the method: as §1
Series [6] deals with Mitogen-activated protein kinase 3 (Homo sapiens) (UniProt P27361). Nature of the series: Inhibition of ERK1 (unknown origin) at 10 nM relative to control.
Series [7] addresses T1, Ephrin type-B receptor 2 (Homo sapiens) (UniProt P29323).
T1 sequence (whole entry): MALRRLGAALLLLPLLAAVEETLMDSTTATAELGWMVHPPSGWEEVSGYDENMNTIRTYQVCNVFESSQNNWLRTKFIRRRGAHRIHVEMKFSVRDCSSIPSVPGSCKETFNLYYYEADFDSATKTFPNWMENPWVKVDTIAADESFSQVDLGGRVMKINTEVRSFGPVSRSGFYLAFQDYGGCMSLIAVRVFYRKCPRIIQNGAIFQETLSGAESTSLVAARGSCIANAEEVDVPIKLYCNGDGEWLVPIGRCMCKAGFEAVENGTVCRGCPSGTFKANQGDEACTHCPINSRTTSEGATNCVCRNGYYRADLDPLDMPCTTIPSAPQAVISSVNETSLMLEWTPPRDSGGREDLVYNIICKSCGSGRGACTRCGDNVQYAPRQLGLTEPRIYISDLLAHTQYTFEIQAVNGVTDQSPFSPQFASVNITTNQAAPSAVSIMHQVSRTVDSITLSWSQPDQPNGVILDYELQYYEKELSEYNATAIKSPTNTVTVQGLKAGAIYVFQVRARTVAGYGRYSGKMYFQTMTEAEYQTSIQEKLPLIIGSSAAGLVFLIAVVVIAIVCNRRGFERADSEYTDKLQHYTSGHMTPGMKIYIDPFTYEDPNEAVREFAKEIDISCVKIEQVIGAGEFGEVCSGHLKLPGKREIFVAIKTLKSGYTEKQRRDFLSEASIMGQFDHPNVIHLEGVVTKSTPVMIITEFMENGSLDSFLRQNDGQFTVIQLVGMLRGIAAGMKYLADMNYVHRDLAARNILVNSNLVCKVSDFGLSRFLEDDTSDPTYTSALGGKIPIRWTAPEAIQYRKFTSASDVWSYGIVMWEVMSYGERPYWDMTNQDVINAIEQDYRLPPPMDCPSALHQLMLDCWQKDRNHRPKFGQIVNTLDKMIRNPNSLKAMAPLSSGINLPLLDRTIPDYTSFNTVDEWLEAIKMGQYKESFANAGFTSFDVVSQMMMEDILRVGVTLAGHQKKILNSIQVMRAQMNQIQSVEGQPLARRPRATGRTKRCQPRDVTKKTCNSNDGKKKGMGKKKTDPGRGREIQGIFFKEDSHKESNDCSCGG
Nature of the series: Inhibition of EPH-B2 (unknown origin) at 100 nM relative to control. The procedure, abridged:
as §1

For series [8], the target named is Cyclin-dependent kinase 6 (Homo sapiens) (UniProt Q00534). Nature of the series: Inhibition of CDK6 (unknown origin) at 1000 nM relative to control.
The target in series [9] is T1, Ephrin type-B receptor 2 (Homo sapiens). Briefly: Inhibition of EPH-B2 (unknown origin) at 1000 nM relative to control. The procedure, abridged: as §1
Series [10] deals with Mitogen-activated protein kinase 3 (Homo sapiens) (UniProt P27361). Nature of the series: Inhibition of ERK1 (unknown origin) at 1000 nM relative to control.
Series [11] concerns the target Focal adhesion kinase 1 (Homo sapiens) (UniProt Q05397). Nature of the series: Inhibition of FAK (unknown origin) at 1000 nM relative to control. The gist of the method: as §1
Series [12] addresses Insulin-like growth factor 1 receptor (Homo sapiens) (UniProt P08069). Briefly: Inhibition of IGF1R (unknown origin) at 10 nM relative to control. The gist of the method:
as §1

A short description of series [13]: Antiproliferative activity against human UM-UC-14 cells harboring FGFR3 mutation after 72 hrs by CCK8 assay. The series is classed as functional, cell-based. The conditions noted are these: UMUC14, 72 h. The procedure, abridged:
as §2

The target of series [14] is Insulin-like growth factor 1 receptor (Homo sapiens) (UniProt P08069). Briefly: Inhibition of IGF1R (unknown origin) at 1000 nM relative to control. The gist of the method:
as §1

Series [15] addresses Hepatocyte growth factor receptor (Homo sapiens) (UniProt P08581). Briefly: Inhibition of c-Met (unknown origin) at 1000 nM relative to control. The gist of the method: as §3
Series [16] concerns the target Tyrosine-protein kinase JAK2 (Homo sapiens) (UniProt O60674). Nature of the series: Inhibition of JAK2 (unknown origin) at 100 nM relative to control. The gist of the method: as §1
A short description of series [17]: Efflux ratio of permeability in human Caco2 cells at 5 uM after 120 mins by LC-MS/MS analysis. The series is classed as ADME, cell-based. The conditions noted are these: Caco-2. The procedure, abridged:
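Caco-2 (C2BBe1) monolayers grown to confluence on collagen-coated transwell polycarbonate membranes. Compound at 5 μM added apically or basolaterally in HBSS with 10 mM HEPES at pH 7.4 and 6.8. Duplicate samples taken at 120 min and analysed by LC-MS/MS. Efflux ratio = Papp(B→A)/Papp(A→B).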

Series [18] can be described thus: Solubility of compound. The series is classed as physicochemical.
In another series the test system is NCI-H2286. Nature of the series: Antiproliferative activity against human NCI-H2286 cells harboring DDR2 mutation after 72 hrs by CCK8 assay. In kind it is functional, cell-based. The settings on record: NCI-H2286, 72 h. The gist of the method: as §2
Series [19] deals with Tyrosine-protein kinase BTK (Homo sapiens) (UniProt Q06187). Briefly: Inhibition of BTK (unknown origin) at 100 nM relative to control.

Values after ≈ are worked out from the molar mass of the structure shown.

The values below come from ChEMBL document CHEMBL4411287, “Discovery and optimization of a series of 3-substituted indazole derivatives as multi-target kinase inhibitors for the treatment of lung squamous cell carcinoma” (Eur J Med Chem, 2019).

Chain of Mitogen-activated protein kinase 3 (Homo sapiens) (P27361 whole entry): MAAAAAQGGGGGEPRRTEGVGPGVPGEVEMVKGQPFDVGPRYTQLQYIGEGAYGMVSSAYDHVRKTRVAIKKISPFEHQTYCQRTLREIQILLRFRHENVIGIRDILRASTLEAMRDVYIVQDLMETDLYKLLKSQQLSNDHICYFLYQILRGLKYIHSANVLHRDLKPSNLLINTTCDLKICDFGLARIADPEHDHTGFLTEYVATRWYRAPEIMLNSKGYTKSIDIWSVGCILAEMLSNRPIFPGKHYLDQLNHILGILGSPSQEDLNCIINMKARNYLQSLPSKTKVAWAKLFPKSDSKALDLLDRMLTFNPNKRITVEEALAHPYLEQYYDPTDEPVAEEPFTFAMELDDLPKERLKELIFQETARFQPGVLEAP
Chain of Insulin-like growth factor 1 receptor (Homo sapiens) (P08069 31-736 limits assumed): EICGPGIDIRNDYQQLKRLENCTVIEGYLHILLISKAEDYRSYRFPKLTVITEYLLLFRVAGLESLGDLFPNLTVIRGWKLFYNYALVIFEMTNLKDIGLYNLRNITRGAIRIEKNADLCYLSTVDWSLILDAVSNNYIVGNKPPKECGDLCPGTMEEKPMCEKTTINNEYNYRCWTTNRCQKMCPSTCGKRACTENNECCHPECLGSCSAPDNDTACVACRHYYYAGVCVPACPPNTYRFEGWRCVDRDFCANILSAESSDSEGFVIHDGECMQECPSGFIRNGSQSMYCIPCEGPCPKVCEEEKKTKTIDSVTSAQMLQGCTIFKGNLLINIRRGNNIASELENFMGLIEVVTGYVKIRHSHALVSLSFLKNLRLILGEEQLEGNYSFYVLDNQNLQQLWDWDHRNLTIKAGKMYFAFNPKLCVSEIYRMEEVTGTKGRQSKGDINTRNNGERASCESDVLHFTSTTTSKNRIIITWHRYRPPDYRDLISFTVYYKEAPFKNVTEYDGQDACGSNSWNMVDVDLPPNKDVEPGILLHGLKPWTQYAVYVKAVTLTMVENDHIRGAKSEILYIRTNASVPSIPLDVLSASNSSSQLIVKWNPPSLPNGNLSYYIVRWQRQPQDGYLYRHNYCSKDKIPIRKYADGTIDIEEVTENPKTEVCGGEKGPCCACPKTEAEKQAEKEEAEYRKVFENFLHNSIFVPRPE
Chain of Insulin-like growth factor 1 receptor (Homo sapiens) (P08069 741-1367 limits assumed): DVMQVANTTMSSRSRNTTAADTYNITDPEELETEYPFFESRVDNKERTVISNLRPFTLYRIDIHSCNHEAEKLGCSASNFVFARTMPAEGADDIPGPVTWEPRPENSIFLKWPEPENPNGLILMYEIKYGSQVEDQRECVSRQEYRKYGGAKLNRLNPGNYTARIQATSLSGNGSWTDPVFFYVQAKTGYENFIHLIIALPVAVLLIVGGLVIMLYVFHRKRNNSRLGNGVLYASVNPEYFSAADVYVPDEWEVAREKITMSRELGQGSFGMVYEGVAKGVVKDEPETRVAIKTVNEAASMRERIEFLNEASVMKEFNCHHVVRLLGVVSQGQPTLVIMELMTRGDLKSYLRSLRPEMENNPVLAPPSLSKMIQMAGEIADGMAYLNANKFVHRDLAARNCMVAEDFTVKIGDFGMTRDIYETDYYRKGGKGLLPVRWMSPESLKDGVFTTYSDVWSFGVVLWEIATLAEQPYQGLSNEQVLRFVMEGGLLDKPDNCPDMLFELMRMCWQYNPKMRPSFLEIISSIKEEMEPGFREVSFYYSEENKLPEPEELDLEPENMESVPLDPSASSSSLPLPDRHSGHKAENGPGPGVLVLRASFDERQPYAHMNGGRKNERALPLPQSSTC
Chain of Proto-oncogene tyrosine-protein kinase Src (Homo sapiens) (P12931 2-536 limits assumed): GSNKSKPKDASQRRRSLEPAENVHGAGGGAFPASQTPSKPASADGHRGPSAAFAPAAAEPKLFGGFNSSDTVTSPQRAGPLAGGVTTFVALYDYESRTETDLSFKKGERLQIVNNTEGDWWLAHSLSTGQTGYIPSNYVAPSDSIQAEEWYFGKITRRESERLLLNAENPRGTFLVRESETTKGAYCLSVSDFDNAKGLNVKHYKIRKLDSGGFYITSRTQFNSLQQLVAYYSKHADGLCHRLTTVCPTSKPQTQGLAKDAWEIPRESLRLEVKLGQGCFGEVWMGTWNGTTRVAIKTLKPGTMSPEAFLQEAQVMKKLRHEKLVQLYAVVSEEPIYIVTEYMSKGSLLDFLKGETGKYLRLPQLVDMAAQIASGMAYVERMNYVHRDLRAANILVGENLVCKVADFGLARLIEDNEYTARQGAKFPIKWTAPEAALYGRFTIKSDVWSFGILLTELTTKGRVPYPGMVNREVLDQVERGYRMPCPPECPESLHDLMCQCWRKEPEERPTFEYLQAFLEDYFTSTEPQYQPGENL
Chain of Receptor tyrosine-protein kinase erbB-4 (Homo sapiens) (Q15303 whole entry, the tested form may be a part): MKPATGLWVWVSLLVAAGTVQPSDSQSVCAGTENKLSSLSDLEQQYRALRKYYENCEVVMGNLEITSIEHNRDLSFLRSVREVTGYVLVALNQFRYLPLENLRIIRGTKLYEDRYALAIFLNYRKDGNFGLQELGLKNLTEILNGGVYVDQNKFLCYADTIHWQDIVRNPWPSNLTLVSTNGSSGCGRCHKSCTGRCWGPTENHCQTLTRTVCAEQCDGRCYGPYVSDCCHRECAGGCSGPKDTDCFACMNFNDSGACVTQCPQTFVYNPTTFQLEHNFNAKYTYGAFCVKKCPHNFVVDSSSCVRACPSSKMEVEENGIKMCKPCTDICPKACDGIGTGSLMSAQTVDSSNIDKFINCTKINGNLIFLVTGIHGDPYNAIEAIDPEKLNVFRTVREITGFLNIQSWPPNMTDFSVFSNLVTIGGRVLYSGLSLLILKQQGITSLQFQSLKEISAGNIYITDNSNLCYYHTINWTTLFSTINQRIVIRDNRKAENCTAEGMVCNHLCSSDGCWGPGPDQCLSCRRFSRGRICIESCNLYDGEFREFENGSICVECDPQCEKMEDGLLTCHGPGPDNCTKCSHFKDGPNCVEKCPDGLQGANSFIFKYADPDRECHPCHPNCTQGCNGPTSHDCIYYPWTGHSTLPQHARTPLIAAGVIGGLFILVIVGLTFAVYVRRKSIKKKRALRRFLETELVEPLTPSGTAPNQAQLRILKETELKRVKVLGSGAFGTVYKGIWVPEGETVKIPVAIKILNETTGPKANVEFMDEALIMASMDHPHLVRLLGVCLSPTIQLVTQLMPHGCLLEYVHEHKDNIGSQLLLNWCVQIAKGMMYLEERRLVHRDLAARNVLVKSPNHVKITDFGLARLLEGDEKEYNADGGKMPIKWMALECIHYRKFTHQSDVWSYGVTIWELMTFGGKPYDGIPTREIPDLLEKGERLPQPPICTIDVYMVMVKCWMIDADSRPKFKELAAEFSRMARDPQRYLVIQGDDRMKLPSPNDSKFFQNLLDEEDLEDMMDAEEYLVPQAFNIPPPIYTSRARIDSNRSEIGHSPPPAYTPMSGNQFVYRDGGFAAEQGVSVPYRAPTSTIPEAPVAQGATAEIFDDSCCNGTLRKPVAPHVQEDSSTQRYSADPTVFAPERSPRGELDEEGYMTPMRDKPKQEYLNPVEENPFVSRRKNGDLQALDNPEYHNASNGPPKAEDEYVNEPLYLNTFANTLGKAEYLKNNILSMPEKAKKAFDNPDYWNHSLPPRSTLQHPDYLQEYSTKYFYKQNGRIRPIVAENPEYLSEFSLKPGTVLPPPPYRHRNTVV
Chain of Hepatocyte growth factor receptor (Homo sapiens) (P08581 whole entry): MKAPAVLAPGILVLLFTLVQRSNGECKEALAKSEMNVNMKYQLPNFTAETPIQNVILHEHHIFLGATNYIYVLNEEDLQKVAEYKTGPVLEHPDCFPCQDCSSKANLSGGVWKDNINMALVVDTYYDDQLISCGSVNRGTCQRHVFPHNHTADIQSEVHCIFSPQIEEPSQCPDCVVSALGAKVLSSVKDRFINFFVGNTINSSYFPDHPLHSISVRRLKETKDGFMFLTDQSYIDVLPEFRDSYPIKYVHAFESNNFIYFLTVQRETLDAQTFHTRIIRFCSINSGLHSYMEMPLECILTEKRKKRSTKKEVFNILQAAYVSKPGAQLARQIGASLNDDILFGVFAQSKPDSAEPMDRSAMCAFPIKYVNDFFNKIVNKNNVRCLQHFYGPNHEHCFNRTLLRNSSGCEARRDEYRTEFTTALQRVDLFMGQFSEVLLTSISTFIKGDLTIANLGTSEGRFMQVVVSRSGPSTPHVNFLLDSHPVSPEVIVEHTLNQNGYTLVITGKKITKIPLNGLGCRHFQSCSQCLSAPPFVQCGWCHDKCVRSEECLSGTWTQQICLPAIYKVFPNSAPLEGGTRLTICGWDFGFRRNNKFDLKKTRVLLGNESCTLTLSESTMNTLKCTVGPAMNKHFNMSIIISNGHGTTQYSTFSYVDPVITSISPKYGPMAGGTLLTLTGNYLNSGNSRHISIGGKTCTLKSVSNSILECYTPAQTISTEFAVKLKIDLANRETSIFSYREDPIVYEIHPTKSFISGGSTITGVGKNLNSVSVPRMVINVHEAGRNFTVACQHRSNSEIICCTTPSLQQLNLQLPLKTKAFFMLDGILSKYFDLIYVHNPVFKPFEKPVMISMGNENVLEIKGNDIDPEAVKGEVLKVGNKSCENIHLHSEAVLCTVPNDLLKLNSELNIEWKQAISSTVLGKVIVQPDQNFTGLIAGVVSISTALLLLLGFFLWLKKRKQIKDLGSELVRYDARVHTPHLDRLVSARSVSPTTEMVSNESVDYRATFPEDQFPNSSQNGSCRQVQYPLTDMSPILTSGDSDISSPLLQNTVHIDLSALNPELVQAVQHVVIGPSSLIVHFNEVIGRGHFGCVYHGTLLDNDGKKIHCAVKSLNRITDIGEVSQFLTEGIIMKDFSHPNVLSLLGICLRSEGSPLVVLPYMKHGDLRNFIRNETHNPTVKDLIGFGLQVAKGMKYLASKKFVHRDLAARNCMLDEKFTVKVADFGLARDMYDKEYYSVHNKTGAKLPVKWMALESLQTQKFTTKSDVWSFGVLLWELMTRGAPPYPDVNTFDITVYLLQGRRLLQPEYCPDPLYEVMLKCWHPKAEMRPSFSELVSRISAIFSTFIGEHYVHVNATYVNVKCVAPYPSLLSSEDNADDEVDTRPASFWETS

For `Cc1ccc(C(=O)Nc2cccc(C(F)(F)F)c2)cc1-c1ccc2c(-c3cnn(C4CC4)c3)n[nH]c2c1`, the inhibition was 93.5% in [1]; 36.9% in series [2]; 100% in [3]; 64.5% in series [4]; 100% in [5]; -2.8% in series [6]. Moreover, the inhibition in [7] came to 76.7%; in series [8], 5.9%; in [9], 86.9%; in [10] it was 3.8%; in series [11] it was 81.7%; in series [12] it was 0%. The inhibition was found to be 5.5% in series [14], 47.5% in series [15], 2.5% in series [16] and 47.1% in series [19]. Moreover, the figures for the 50% inhibitory concentration (IC50) (with KG-1; in series [13]; with NCI-H2286) were 0.108 µM, 0.307 µM and 0.093 µM, respectively. In [17], the efflux ratio at 2 h, 5 µM was 1.1. The amount in solution in [18] (solubility) came to 2 µM (≈ 1 µg/mL).
